Test results from ChEMBL document CHEMBL1155970, “Synthesis and biological evaluation of quinic acid derivatives as anti-inflammatory agents” (Bioorg Med Chem Lett, 2009).
Active and inactive are the calls of the source. No cut-off for these calls is given here.

Test system: A549
Test: Cytotoxicity against human A549 cells after 2 hrs by MTS assay
Assay type: cell-based
Settings: a549, 18 h, in the assay text read “18 hrs” for “2 hrs”
Outline: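 A549SN cells were plated at 1 × 10⁴ per well and held 24 h at 37 °C, then treated in duplicate for 18 h alongside vehicle and medium-only controls. Viability was read by MTS: formazan absorbance at 490 nm after 2 h, with the media-only background subtracted.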
With O=C(O)[C@]1(O)C[C@@H](O)[C@@H](O)[C@H](O)C1 [QUINIC ACID] the Activity was “Not Active”. For CCCNC(=O)[C@]1(O)C[C@@H](O)[C@@H](O)[C@H](O)C1, the Activity was “Not Active”.

Test system: Radical scavenging activity
Test: Antioxidant activity assessed as DPPH radical scavenging activity by UV-visible spectrophotometry
Assay type: functional
Settings: not given
Outline: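 DPPH stock at 0.625 mM in 50% acetone, stored at 4 °C in the dark; diluted daily to a 0.208 mM working solution. Samples in 50% acetone were mixed 1:1 with working DPPH, giving 0.104 mM DPPH initially. Mixtures were vortexed and read immediately at 515 nm against a 50% acetone blank, and remaining DPPH was calculated.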
With O=C(/C=C/c1ccc(O)c(O)c1)O[C@@H]1C[C@](O)(C(=O)O)C[C@@H](O)[C@H]1O the Activity was “Active”. For O=C(O)[C@]1(O)C[C@@H](O)[C@@H](O)[C@H](O)C1 [QUINIC ACID], the Activity was “inactive”. In the case of CCCNC(=O)[C@]1(O)C[C@@H](O)[C@@H](O)[C@H](O)C1, the Activity is reported as “inactive”. With O=C(O)/C=C/c1ccc(O)c(O)c1 the Activity was “Active”. For O=C1O[C@H]([C@@H](O)CO)C(O)=C1O, the Activity was “Active”.

Test system: A549
Test: Inhibition of human NF-kappaB in TNF-alpha-stimulated A549 cells assessed as secreted alkaline phosphatase level at 1 uM after 18 hrs
Assay type: cell-based
Settings: not given
Outline: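 The A549 NF-κB–SEAP reporter line was given TNF-α (10 ng/mL) plus compound at a single concentration, with dexamethasone as positive control. Supernatant SEAP was read 18 h later by chemiluminescence. Results are expressed as % inhibition relative to TNF-α alone, mean ± standard deviation, n = 3.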
In the case of CC(C)NC(=O)[C@]1(O)C[C@@H](O)[C@@H](O)[C@H](O)C1, the Activity is reported as “Active”. With NCCNC(=O)[C@]1(O)C[C@@H](O)[C@@H](O)[C@H](O)C1 the Activity was “Active”. In the case of CCCNC(=O)[C@]1(O)C[C@@H](O)[C@@H](O)[C@H](O)C1, the Activity is reported as “Active”. In the case of CC(=O)O[C@@H]1C[C@](OC(C)=O)(C(=O)O)C[C@@H](OC(C)=O)[C@H]1OC(C)=O, the Activity is reported as “inactive”. In the case of CC(C)(C)OC(=O)NCCNC(=O)[C@]1(O)C[C@@H](O)[C@@H](O)[C@H](O)C1, the Activity is reported as “Active”.

Test system: not listed separately
Test: Inhibition of human NF-kappaB in TNF-alpha-stimulated A549 cells assessed as secreted alkaline phosphatase level after 18 hrs
Assay type: cell-based
Settings: A549, 18 h
Outline: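 Type II-like A549 cells stably carrying an NF-κB response element–SEAP reporter were plated overnight at 6 × 10⁴ cells/well. They were then stimulated with human recombinant TNF-α (10 ng/mL) together with compound. After 18 h, supernatant SEAP was measured by chemiluminescence and normalized to lysate total protein (BCA). IC50 came from dose–response curves, n = 3 separate experiments.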
In the case of CCCNC(=O)[C@]1(O)C[C@@H](O)[C@@H](O)[C@H](O)C1, the IC50 is reported as 2.83 µM.
